This note sets out measurements from ChEMBL document CHEMBL2331484, “Synthesis and biological evaluation of scopoletin derivatives” (Bioorg Med Chem, 2013).

Each structure is given as a SMILES string. The source made the active and inactive calls. No cut-off for these calls is given here.

For experiment [1], the system named is HUVEC. The experiment is described as follows: Antiproliferative activity against HUVEC assessed as growth inhibition rate at 100 uM after 24 hrs by MTT assay. The following applies: Homo sapiens, read-out: GI. The class given is functional. In short, it runs like this:
(§1)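 HUVECs (passages 3–5, primary cord isolates) seeded at 1 × 10⁴ cells/well. Medium replaced with M199 containing 1% FBS plus compound. Viability read by MTT after 24 h. Percent inhibition was calculated from A570 minus A630 of treated versus control wells, and IC50 determined. Triplicate experiments, means ± SEM.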

For experiment [2], the system named is HUVEC. The experiment is described as follows: Antiproliferative activity against HUVEC assessed as growth inhibition rate at 10 uM after 24 hrs by MTT assay. The note with it: Homo sapiens, read-out: GI. It is filed as functional. In short, it runs like this: as §1
(In general: Tetrazolium assays rely on reduction of a dye to a coloured formazan, in cell work by metabolically active cells.)

Experiment [3] has as its system HUVEC. The experiment is described as follows: Antiproliferative activity against HUVEC assessed as growth inhibition rate after 24 hrs by MTT assay. It is filed as functional, cell-based. The note with it: Homo sapiens. In short, it runs like this:
as §1

The test system of experiment [4] is HUVEC. In words: Effect on total p38 MAPK level in VEGF-stimulated HUVEC pretreated at 10 to 50 umol/L for 30 mins before VEGF addition by Western blot analysis. It is filed as functional, cell-based. The following applies: Homo sapiens. For orientation: In western blotting, separated proteins are transferred to a membrane and probed.
In experiment [5] the test system is HUVEC. The experiment is described as follows: Effect on total src level in VEGF-stimulated HUVEC pretreated at 10 to 50 umol/L for 30 mins before VEGF addition by Western blot analysis. The following applies: Homo sapiens. The class given is functional, cell-based.
Experiment [6] has as its system HUVEC. In words: Effect on total ERK1/2 level in VEGF-stimulated HUVEC pretreated at 10 to 50 umol/L for 30 mins before VEGF addition by Western blot analysis. The note with it: Homo sapiens. The class given is functional, cell-based.
The subject of experiment [7] is HUVEC. The experiment is described as follows: Effect on total akt level in VEGF-stimulated HUVEC pretreated at 10 to 50 umol/L for 30 mins before VEGF addition by Western blot analysis. The class given is functional, cell-based. The following applies: Homo sapiens.
Experiment [8] has as its target MAP kinase p38 (Homo sapiens) (UniProt O15264+Q15759+Q16539+P53778). The experiment is described as follows: Inhibition of VEGF receptor signaling in VEGF-stimulated HUVEC assessed a effect on p38 MAPK phosphorylation pretreated at 10 to 50 umol/L for 30 mins before VEGF addition by Western blot analysis. It is filed as protein assay.
The nature of experiment [9]: Inhibition of VEGF receptor signaling in VEGF-stimulated HUVEC assessed a effect on src phosphorylation pretreated at 10 to 50 umol/L for 30 mins before VEGF addition by Western blot analysis. The class given is cell-based. The following applies: Homo sapiens.
Experiment [10] is described as follows: Inhibition of VEGF receptor signaling in HUVEC assessed a inhibition of VEGF-induced Akt phosphorylation pretreated at 10 to 50 umol/L for 30 mins before VEGF addition by Western blot analysis. It is filed as cell-based. The note with it: Homo sapiens.
In experiment [11] the test system is PANC-1. The experiment is described as follows: Inhibition of MMP-2 protein expression in human PANC1 cells at 10 to 50 umol/L after 24 hrs by SDS-PAGE analysis. The class given is functional, cell-based. In short, it runs like this:
(§2)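 Gelatin zymography of culture medium from equal numbers of PANC-1 cells exposed to compound for 24 h. Samples run non-reduced and unboiled on 10% polyacrylamide with 1 mg/mL gelatin. Gel washed in 2.5% Triton X-100 buffer, digested 14 h at 37 °C in Tris–HCl/CaCl2/ZnCl2 buffer pH 7.6, then Coomassie-stained. Clear bands imaged.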

The nature of experiment [12]: Inhibition of VEGF receptor signaling in HUVEC assessed a inhibition of VEGF-induced ERK1/2 phosphorylation pretreated at 10 to 50 umol/L for 30 mins before VEGF addition by Western blot analysis. The following applies: Homo sapiens. The class given is cell-based.
For experiment [13], the system named is PANC-1. In words: Inhibition of MMP-9 protein expression in human PANC1 cells at 10 to 50 umol/L after 24 hrs by SDS-PAGE analysis. It is filed as functional, cell-based. In short, it runs like this: as §2
Experiment [14] is filed under the species Gallus gallus. The experiment is described as follows: Antiangiogenic activity in chicken embryo chorioallantoic membrane model assessed as inhibition of new blood vessel formation at 10 nmol/egg after 48 hrs by microscopy. It is filed as functional, tissue-based. In short, it runs like this: (§3)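 Fertilized chicken eggs incubated seven days at 37.5 °C, ~55% humidity, and the air sac membrane was detached. Sterile 5 × 5 mm filter paper soaked with DMSO or compound (5 and 10 nmol/egg) was air-dried and placed on the CAM. Eggs were sealed and reincubated. Fat emulsion (20%) was injected into the CAM and vessels photographed. Three independent experiments.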

The species named for experiment [15] is Gallus gallus. The experiment is described as follows: Antiangiogenic activity in chicken embryo chorioallantoic membrane model assessed as inhibition of new blood vessel formation at 5 nmol/egg after 48 hrs by microscopy. It is filed as functional, tissue-based. In short, it runs like this: as §3
Experiment [16] deals with HUVEC. The experiment is described as follows: Antiangiogenic activity against HUVEC assessed as inhibition of VEGF-induced branching and network formation at 25 umol/L after 5 hrs by microscopy. The class given is functional, cell-based. The following applies: Homo sapiens. In short, it runs like this: (§4)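 Matrigel-coated wells gelled 37 °C 30 min. DMSO or compound (final 25 µmol/L) added for 30 min before plating. After 5 h, enclosed complete tubes counted in five random fields by microscopy. Triplicate experiments, means ± SEM.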

Experiment [17] concerns HUVEC. The experiment is described as follows: Antiangiogenic activity against HUVEC assessed as inhibition of VEGF-induced tube formation at 25 umol/L after 5 hrs by microscopy. The class given is functional, cell-based. The note with it: Homo sapiens. Summed up: as §4
For a further experiment, the system named is HuT78. In words: Cytotoxicity against human HUT78 cells after 24 hrs by MTT assay. The class given is functional, cell-based. The following applies: HuT78, 24 h.
The subject of the next experiment is K562. The experiment is described as follows: Cytotoxicity against human K562 cells after 24 hrs by MTT assay. The class given is functional, cell-based. The following applies: K562, 24 h.
The next experiment has as its system HL-60. In words: Cytotoxicity against human HL60 cells after 24 hrs by MTT assay. The class given is functional, cell-based. The note with it: HL-60, 24 h.
A short description of experiment [18]: Cytotoxicity against human SHG44 cells after 24 hrs by MTT assay. The class given is functional, cell-based. The note with it: SHG-44, 24 h.
In the next experiment the test system is A-431. In words: Cytotoxicity against human A431 cells after 24 hrs by MTT assay. The class given is functional, cell-based. The following applies: A-431, 24 h.
The test system of another experiment is A549. The experiment is described as follows: Cytotoxicity against human A549 cells after 24 hrs by MTT assay. It is filed as functional, cell-based. The following applies: A549, 24 h.
For a further experiment, the system named is MKN-45. In words: Cytotoxicity against human MKN45 cells after 24 hrs by MTT assay. The class given is functional, cell-based. The following applies: MKN-45, 24 h.
The test system of another experiment is HCT-116. In words: Cytotoxicity against human HCT116 cells after 24 hrs by MTT assay. It is filed as functional, cell-based. The following applies: HCT-116, 24 h.
In the next experiment the test system is HepG2. The experiment is described as follows: Cytotoxicity against human HepG2 cells after 24 hrs by MTT assay. The class given is functional, cell-based. The note with it: HepG2, 24 h.
In the next experiment the test system is MDA-MB-231. In words: Cytotoxicity against human MDA-MB-231 cells after 24 hrs by MTT assay. It is filed as functional, cell-based. The following applies: MDA-MB-231, 24 h.
The subject of another experiment is MDA-MB-435. The experiment is described as follows: Cytotoxicity against human MDA-MB-435 cells after 24 hrs by MTT assay. The class given is functional, cell-based. The following applies: MDA-MB-435, 24 h.
Another experiment deals with BXPC-3. The experiment is described as follows: Cytotoxicity against human BxPC3 cells after 24 hrs by MTT assay. The class given is functional, cell-based. The following applies: BXPC-3, 24 h.
The test system of experiment [19] is PANC-1. In words: Cytotoxicity against human PANC1 cells after 24 hrs by MTT assay. It is filed as functional, cell-based. The following applies: PANC-1, 24 h.
The next experiment concerns PBMC. In words: Cytotoxicity against human PBMC after 24 hrs by MTT assay. It is filed as cell-based.
Experiment [20] deals with HUVEC. The experiment is described as follows: Antiangiogenic activity against HUVEC assessed as inhibition of VEGF-induced migration at 25 umol/L after 20 hrs by microscopy. The note with it: Homo sapiens.

For the compound `COc1cc2ccc(=O)oc2cc1OCCBr`, in the experiment with HUVEC [1], the inhibition of growth at 100 µM was determined as 5.6%. For the same compound, the inhibition of growth at 10 µM with HUVEC [2] is 4.9%.

In the case of `COc1cc2ccc(=O)oc2cc1OCCCCBr`, in the experiment with HUVEC [1], the inhibition of growth at 100 µM was determined as 16.9%. Moreover, the inhibition of growth at 10 µM in the experiment on HUVEC [2] is 11.2%.

With `COc1cc2ccc(=O)oc2cc1OCC(O)CN1CCOCC1` (stereo not given), the inhibition of growth at 100 µM in the experiment on HUVEC [1] turned out to be 0.1%. Besides, in the experiment on HUVEC [2], the inhibition of growth at 10 µM is 0.4%.

As to `COc1cc2ccc(=O)oc2cc1OCC(O)CN1CCN(C)CC1` (stereo not given), in the experiment with HUVEC [1], the inhibition of growth at 100 µM was 3.4%. In the experiment with HUVEC [2], the inhibition of growth at 10 µM stood at 0.1%.

For `COc1cc2ccc(=O)oc2cc1OCCNC(C)C`, the inhibition of growth at 100 µM in the experiment on HUVEC [1] turned out to be 0.1%. Further, in the experiment on HUVEC [2], the inhibition of growth at 10 µM turned out to be 0.1%.

As for `COc1cc2ccc(=O)oc2cc1OCCCl`, the inhibition of growth at 100 µM in the experiment with HUVEC [1] amounted to 3.3%. In the experiment on HUVEC [2], the inhibition of growth at 10 µM worked out at 0.3%.

A word on the IC50: it is the concentration that inhibits the measured activity by half. Consider `COc1cc2ccc(=O)oc2cc1OCC(=O)c1ccccc1`, for which the IC50 in the experiment with HUVEC [3] was 62.4 µM. Also, the inhibition of growth at 100 µM with HUVEC [1] was determined as 83.6%. The inhibition of growth at 10 µM in the experiment on HUVEC [2] was determined as 3.4%.

As for `COc1cc2ccc(=O)oc2cc1OCC(O)CN1CCCC1` (stereo not given), in the experiment with HUVEC [1], the inhibition of growth at 100 µM turned out to be 0.3%. Further, in the experiment with HUVEC [2], the inhibition of growth at 10 µM amounted to 0.5%.

As to `CCN(CC)CCOc1cc2oc(=O)ccc2cc1OC`, the inhibition of growth at 100 µM in the experiment on HUVEC [1] amounted to 3.1%. For the same compound, the inhibition of growth at 10 µM in the experiment with HUVEC [2] was determined as 0.1%.

Take `COc1cc2ccc(=O)oc2cc1OCCN1CCN(C)CC1`: the inhibition of growth at 100 µM in the experiment with HUVEC [1] came to 12%. The inhibition of growth at 10 µM with HUVEC [2] came out at 0%.

With `COc1cc2ccc(=O)oc2cc1OCC(=O)c1ccc([N+](=O)[O-])cc1`, the inhibition of growth at 100 µM in the experiment on HUVEC [1] worked out at 27.2%. Besides, the inhibition of growth at 10 µM with HUVEC [2] came to 4.1%.

Turning to `COc1cc2ccc(=O)oc2cc1OCC(O)CN1CCCCC1` (stereo not given), the outcome in the experiment with HUVEC [4], with HUVEC [5], in the experiment on HUVEC [6] and in the experiment with HUVEC [7] was inactive. The inhibition result in experiment [8] and in experiment [9] was “inactive” in each case. Besides, the inhibition entry (in [10]; in the experiment on PANC-1 [11]; in experiment [12]; with PANC-1 [13]; in the experiment listed under Gallus gallus [14]; in the experiment listed under Gallus gallus [15]) was “Active” throughout. Also, the inhibition result with HUVEC [16], with HUVEC [17] and with HUVEC [20] was “Active” each time. Besides, the IC50 in the experiment on HuT78 is 46.6 µM; in the experiment on K562, 43.7 µM; in the experiment on HL-60 it was 30.2 µM; in [18], 42.8 µM; with A-431 it was 93.9 µM; in the experiment on A549, 42.7 µM. In addition, the IC50 with MKN-45 worked out at 78.9 µM; in the experiment with HCT-116, 26.1 µM; with HepG2, 83.9 µM; in the experiment on MDA-MB-231 it was 51.6 µM; with MDA-MB-435, 63 µM; with BXPC-3, 35 µM. Moreover, the values for the IC50 in the experiment on PANC-1 [19], in the experiment with PBMC and with HUVEC [3] were over 100 µM, over 100 µM and 24.2 µM, respectively. In addition, the inhibition of growth at 100 µM with HUVEC [1] came out at 80.7%. In the experiment on HUVEC [2], the inhibition of growth at 10 µM came out at 31.4%.
